The values that follow come from ChEMBL document CHEMBL1135991 (J Med Chem, 2002).

The target in test [1] is T1, Melanocortin receptor 4 (Homo sapiens, UniProt P32245). Put plainly: Binding affinity for human Melanocortin-4 receptor (hMC4R).
In test [2] the target is T2, Melanocortin receptor 5 (Homo sapiens, UniProt P33032). Put plainly: Effective concentration against human melanocortin 5 receptor (hMC5R) in HEK293 cells. The class given is cell-based. An outline of the steps:
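Transfected HEK293 cells were seeded 50 000/well 48 h ahead. They were preincubated 1 min at 37 °C in EBSS with IBMX, then given varying melanotropin concentrations for 3 min at 37 °C. The reaction was stopped with ice-cold Tris/EDTA and lysates boiled 15 min. Supernatant cAMP was measured by competitive binding kit. EC50 came from a nonlinear least-squares fit; duplicate experiments, each in triplicate.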

The target of test [3] is T3, Melanocortin receptor 3 (Homo sapiens, UniProt P41968). Put plainly: Binding affinity for human Melanocortin-3 receptor (hMC3R) expressed in HEK293 cells. The class given is cell-based.
For test [4], the target named is T2, Melanocortin receptor 5. Put plainly: Binding affinity for human melanocortin 5 receptor (hMC5R) expressed in HEK293 cells. The format is cell-based.
Test [5] has as its target T1, Melanocortin receptor 4. Put plainly: Inhibition of binding to human Melanocortin-4 receptor (hMC4R).
Test [6] deals with T3, Melanocortin receptor 3. Put plainly: Inhibition of human Melanocortin-3 receptor (hMC3R) expressed in HEK293 cells. The format is cell-based.
The target in test [7] is T1, Melanocortin receptor 4. Description: Stimulation of intracellular cAMP levels in CHO cells expressing human Melanocortin-4 receptor. The format is functional, cell-based. Background: Changes in cAMP serve as a functional read-out for many G protein-coupled receptors.
Test [8] addresses T3, Melanocortin receptor 3. Put plainly: Stimulation of intracellular cAMP levels in HEK293 cells expressing human Melanocortin-3 receptor.
In test [9] the target is T2, Melanocortin receptor 5. Description: Stimulation of intracellular cAMP levels in HEK293 cells expressing human melanocortin 5 receptor.
The species entered for the next test is Homo sapiens. Put plainly: Selectivity as ratio of binding affinity for human melanocortin 1 and melanocortin 3 receptors.
Test [10] concerns the target Melanocortin receptor (M1 and M4) (Homo sapiens) (UniProt P32245+Q01726). Description: Selectivity as ratio of binding affinity for human melanocortin 1 and melanocortin 4 receptors. The format is protein assay.

T2 sequence (P33032 whole entry): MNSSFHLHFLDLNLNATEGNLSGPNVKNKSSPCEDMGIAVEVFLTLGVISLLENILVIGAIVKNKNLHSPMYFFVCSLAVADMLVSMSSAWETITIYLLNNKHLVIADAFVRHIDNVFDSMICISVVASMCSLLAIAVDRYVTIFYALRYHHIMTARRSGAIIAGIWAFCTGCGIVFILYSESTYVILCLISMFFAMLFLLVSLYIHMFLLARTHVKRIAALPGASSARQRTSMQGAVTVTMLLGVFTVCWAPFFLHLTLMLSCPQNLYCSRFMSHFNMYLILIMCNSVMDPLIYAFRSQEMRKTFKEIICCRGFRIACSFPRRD
T3 sequence (P41968 whole entry): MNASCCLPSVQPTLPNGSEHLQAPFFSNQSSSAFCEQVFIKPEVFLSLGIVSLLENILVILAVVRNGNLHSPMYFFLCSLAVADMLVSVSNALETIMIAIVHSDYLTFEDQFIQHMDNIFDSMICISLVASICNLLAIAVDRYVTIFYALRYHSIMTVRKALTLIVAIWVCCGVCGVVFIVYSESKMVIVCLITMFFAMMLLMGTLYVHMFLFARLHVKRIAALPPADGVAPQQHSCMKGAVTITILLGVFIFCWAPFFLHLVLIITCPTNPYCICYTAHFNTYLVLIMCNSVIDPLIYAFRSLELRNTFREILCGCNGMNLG
T1 sequence (P32245 whole entry): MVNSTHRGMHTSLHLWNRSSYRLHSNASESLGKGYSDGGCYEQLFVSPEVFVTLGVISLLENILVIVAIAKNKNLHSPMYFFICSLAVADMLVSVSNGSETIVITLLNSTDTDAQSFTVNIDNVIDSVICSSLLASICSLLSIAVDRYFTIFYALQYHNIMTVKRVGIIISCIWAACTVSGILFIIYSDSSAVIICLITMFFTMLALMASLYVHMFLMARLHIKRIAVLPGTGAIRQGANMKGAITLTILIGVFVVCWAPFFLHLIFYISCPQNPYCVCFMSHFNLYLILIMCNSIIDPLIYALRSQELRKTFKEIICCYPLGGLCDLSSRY

As to `N=C(N)NCCC[C@@H]1NC(=O)[C@@H](Cc2ccccc2)NC(=O)[C@H](Cc2c[nH]cn2)NC(=O)CCCC(=O)NCCCC[C@@H](C(N)=O)NC(=O)[C@H](Cc2c[nH]c3ccccc23)NC1=O`, the results for the Ki at Melanocortin receptor 4 [1], at Melanocortin receptor 3 [3] and on Melanocortin receptor 5 [4] were 0.67 µM, 0.11 µM and 3.1 µM, respectively. Moreover, the concentration for a half-maximal effect (EC50) (in general, the concentration needed to bring the measured effect to its halfway point) is above 10 µM at Melanocortin receptor 5 [2], 0.05 µM at Melanocortin receptor 4 [5] and 0.075 µM on Melanocortin receptor 3 [6].

Turning to `N=C(N)NCCC[C@@H]1NC(=O)[C@@H](Cc2ccc3ccccc3c2)NC(=O)[C@H](Cc2c[nH]cn2)NC(=O)c2ccccc2C(=O)NCCCC[C@H](C(N)=O)NC(=O)[C@@H](Cc2c[nH]c3ccccc23)NC1=O`, the ACT at Melanocortin receptor 4 [7] was 0%; on Melanocortin receptor 3 [8], 36%; on Melanocortin receptor 5 [9], 56%.

For the compound `N=C(N)NCCC[C@@H]1NC(=O)[C@@H](Cc2ccccc2)NC(=O)[C@H](Cc2c[nH]cn2)NC(=O)CCC(=O)NCCCC[C@@H](C(N)=O)NC(=O)[C@H](Cc2c[nH]c3ccccc23)NC1=O`, the values for the Ki at Melanocortin receptor 4 [1], on Melanocortin receptor 3 [3] and on Melanocortin receptor 5 [4] were 0.0057 µM, 0.077 µM and 0.66 µM, respectively. In addition, the EC50 on Melanocortin receptor 5 [2] was found to be 0.56 µM; on Melanocortin receptor 4 [5], 0.0016 µM; on Melanocortin receptor 3 [6], 0.07 µM.

With `NCCCC[C@H](NC(=O)[C@H](Cc1c[nH]c2ccccc12)NC(=O)[C@H](CCCN=C(N)N)NC(=O)[C@@H](Cc1ccccc1)NC(=O)[C@H](Cc1c[nH]cn1)NC(=O)CCC(=O)O)C(N)=O`, the ACT turned out to be 26.5% on Melanocortin receptor 4 [7], 100% at Melanocortin receptor 3 [8] and 100% on Melanocortin receptor 5 [9].

For `C[C@H]1NC(=O)[C@H](Cc2c[nH]cn2)NC(=O)CCC(=O)NCCCC[C@@H](C(N)=O)NC(=O)[C@H](Cc2c[nH]c3ccccc23)NC(=O)[C@H](CCCN=C(N)N)NC1=O`, the EC50 on Melanocortin receptor 5 [2] (hek293), on Melanocortin receptor 4 [5] and on Melanocortin receptor 3 [6] (hek293) was above 10 µM in each case.

`N=C(N)NCCC[C@@H]1NC(=O)[C@@H](Cc2ccccc2)NC(=O)[C@H](Cc2cnc[nH]2)NC(=O)c2ccccc2C(=O)NCCCC[C@@H](C(N)=O)NC(=O)[C@H](Cc2c[nH]c3ccccc23)NC1=O`: the inhibitory constant (Ki) (usually the equilibrium dissociation constant of an inhibitor or competing ligand from its target) at Melanocortin receptor 4 [1] stood at 0.058 µM; on Melanocortin receptor 3 [3], 0.28 µM. In addition, the EC50 at Melanocortin receptor 5 [2] was above 5 µM; at Melanocortin receptor 4 [5], 0.07 µM; on Melanocortin receptor 3 [6], 0.013 µM.

With `N=C(N)NCCC[C@@H]1NC(=O)[C@@H](Cc2ccccc2)NC(=O)[C@H](Cc2c[nH]cn2)NC(=O)CCCC(=O)NCCCC[C@H](C(N)=O)NC(=O)[C@@H](Cc2c[nH]c3ccccc23)NC1=O`, the ACT on Melanocortin receptor 4 [7] was 100%; at Melanocortin receptor 3 [8], 100%; on Melanocortin receptor 5 [9] it was 0%.

`N=C(N)NCCC[C@@H]1NC(=O)[C@@H](Cc2ccc3ccccc3c2)NC(=O)[C@H](Cc2c[nH]cn2)NC(=O)CCC(=O)NCCCC[C@H](C(N)=O)NC(=O)[C@@H](Cc2c[nH]c3ccccc23)NC1=O`: the figures for the ACT at Melanocortin receptor 4 [7], on Melanocortin receptor 3 [8] and on Melanocortin receptor 5 [9] were 35%, 88% and 100%, respectively.

In the case of `N=C(N)NCCC[C@@H]1NC(=O)[C@@H](Cc2ccc3ccccc3c2)NC(=O)[C@H](Cc2c[nH]cn2)NC(=O)CCCC(=O)NCCCC[C@H](C(N)=O)NC(=O)[C@@H](Cc2c[nH]c3ccccc23)NC1=O`, the ACT at Melanocortin receptor 4 [7] is 22.8%; on Melanocortin receptor 3 [8], 0%; on Melanocortin receptor 5 [9] it was 81%.

With `N=C(N)NCCC[C@@H]1NC(=O)[C@@H](Cc2ccccc2)NC(=O)[C@@H]2CCCN2C(=O)CCC(=O)NCCCC[C@@H](C(N)=O)NC(=O)[C@H](Cc2c[nH]c3ccccc23)NC1=O`, the Ki was 0.19 µM on Melanocortin receptor 4 [1], 0.39 µM at Melanocortin receptor 3 [3] (hek293) and 0.99 µM at Melanocortin receptor 5 [4] (hek293). Further, the results for the EC50 on Melanocortin receptor 5 [2] (hek293), at Melanocortin receptor 4 [5] and at Melanocortin receptor 3 [6] (hek293) were 1.3 µM, 2.3 µM and 0.79 µM, respectively.

Turning to `C[C@@H]1NC(=O)[C@@H](Cc2ccccc2)NC(=O)[C@H](Cc2c[nH]cn2)NC(=O)CCC(=O)NCCCC[C@H](C(N)=O)NC(=O)[C@@H](Cc2c[nH]c3ccccc23)NC1=O`, the ACT came to 0% at Melanocortin receptor 4 [7], 53% at Melanocortin receptor 3 [8] and 0% on Melanocortin receptor 5 [9].

Take `N=C(N)NCCC[C@@H]1NC(=O)[C@@H](Cc2ccc3ccccc3c2)NC(=O)[C@H](Cc2cnc[nH]2)NC(=O)c2ccccc2C(=O)NCCCC[C@@H](C(N)=O)NC(=O)[C@H](Cc2c[nH]c3ccccc23)NC1=O`: the inhibition constant Ki on Melanocortin receptor 4 [1] was found to be 0.057 µM; on Melanocortin receptor 3 [3], 0.0078 µM; on Melanocortin receptor 5 [4] it was 5.7 µM. The concentration giving a half-maximal response (EC50) at Melanocortin receptor 5 [2] is 0.64 µM; at Melanocortin receptor 4 [5], above 10 µM; on Melanocortin receptor 3 [6] it was 0.018 µM.

For `C[C@H]1NC(=O)[C@H](Cc2c[nH]cn2)NC(=O)CCC(=O)NCCCC[C@H](C(N)=O)NC(=O)[C@@H](Cc2c[nH]c3ccccc23)NC(=O)[C@H](CCCN=C(N)N)NC1=O`, the ACT on Melanocortin receptor 4 [7], on Melanocortin receptor 3 [8] and at Melanocortin receptor 5 [9] was 0% in each case.

Take `N=C(N)NCCC[C@H]1NC(=O)[C@H](Cc2ccccc2)NC(=O)[C@H]2CCCN2C(=O)CCC(=O)NCCCC[C@@H](C(N)=O)NC(=O)[C@H](Cc2c[nH]c3ccccc23)NC1=O`: the results for the ACT on Melanocortin receptor 4 [7], at Melanocortin receptor 3 [8] and at Melanocortin receptor 5 [9] were 60.5%, 21% and 100%, respectively.

On to `N=C(N)NCCC[C@@H]1NC(=O)[C@@H](Cc2ccccc2)NC(=O)[C@H](Cc2c[nH]cn2)NC(=O)c2ccccc2C(=O)NCCCC[C@H](C(N)=O)NC(=O)[C@@H](Cc2c[nH]c3ccccc23)NC1=O`, for which the ACT on Melanocortin receptor 4 [7] came to 98%; at Melanocortin receptor 3 [8], 76%; at Melanocortin receptor 5 [9] it was 0%.

As for `N=C(N)NCCC[C@@H]1NC(=O)[C@@H](Cc2ccc3ccccc3c2)NC(=O)[C@H](Cc2cnc[nH]2)NC(=O)CCCC(=O)NCCCC[C@@H](C(N)=O)NC(=O)[C@H](Cc2c[nH]c3ccccc23)NC1=O`, the Ki is 0.22 µM at Melanocortin receptor 4 [1], 0.0059 µM at Melanocortin receptor 3 [3] and 0.026 µM on Melanocortin receptor 5 [4]. For the same compound, the concentration giving a half-maximal response (EC50) on Melanocortin receptor 5 [2] is 0.00101 µM; on Melanocortin receptor 4 [5], 1.2 µM; on Melanocortin receptor 3 [6], above 10 µM.

On to `C[C@@H]1NC(=O)[C@@H](Cc2ccccc2)NC(=O)[C@H](Cc2cnc[nH]2)NC(=O)CCC(=O)NCCCC[C@@H](C(N)=O)NC(=O)[C@H](Cc2c[nH]c3ccccc23)NC1=O`, for which the results for the half-maximal effective concentration (EC50) at Melanocortin receptor 5 [2], at Melanocortin receptor 4 [5] and at Melanocortin receptor 3 [6] were above 10 µM, above 1 µM and 1 µM, respectively. At Melanocortin receptor 3 [3], this compound showed an inhibition constant Ki of 0.37 µM.

As to `C[C@@H]1NC(=O)CCC(=O)NCCCC[C@H](C(N)=O)NC(=O)[C@@H](Cc2c[nH]c3ccccc23)NC(=O)[C@H](CCCN=C(N)N)NC(=O)[C@@H](Cc2ccccc2)NC1=O`, the figures for the ACT at Melanocortin receptor 4 [7], at Melanocortin receptor 3 [8] and on Melanocortin receptor 5 [9] were 35%, 19% and 0%, respectively.

With `C[C@@H]1NC(=O)CCC(=O)NCCCC[C@@H](C(N)=O)NC(=O)[C@H](Cc2c[nH]c3ccccc23)NC(=O)[C@H](CCCN=C(N)N)NC(=O)[C@@H](Cc2ccccc2)NC1=O`, the results for the Ki at Melanocortin receptor 4 [1] and at Melanocortin receptor 3 [3] were 1.7 µM and 1.4 µM, respectively. Besides, the 50% effective concentration (EC50) on Melanocortin receptor 5 [2] was above 10 µM; at Melanocortin receptor 4 [5], 0.022 µM; on Melanocortin receptor 3 [6] it was 0.042 µM.

`N=C(N)NCCC[C@H](NC(=O)[C@@H](Cc1ccccc1)NC(=O)[C@H](Cc1cnc[nH]1)NC(=O)CCC(=O)O)C(=O)N[C@@H](Cc1c[nH]c2ccccc12)C(=O)N[C@@H](CCCCN)C(N)=O`: the Ki on Melanocortin receptor 4 [1] worked out at 0.63 µM; at Melanocortin receptor 3 [3], 0.14 µM; on Melanocortin receptor 5 [4] it was 0.88 µM. Moreover, the 50% effective concentration (EC50) on Melanocortin receptor 5 [2] was found to be 1.1 µM; at Melanocortin receptor 4 [5], 3 µM; on Melanocortin receptor 3 [6], 0.068 µM.

Turning to `N=C(N)NCCC[C@@H]1NC(=O)[C@@H](Cc2ccccc2)NC(=O)[C@H](Cc2c[nH]cn2)NC(=O)CCC(=O)NCCCC[C@H](C(N)=O)NC(=O)[C@@H](Cc2c[nH]c3ccccc23)NC1=O`, the Selectivity ratio turned out to be 52.5 in the test filed under Homo sapiens and 700 in [10]. For the same compound, the ACT is 100% on Melanocortin receptor 4 [7], 95% on Melanocortin receptor 3 [8] and 67% on Melanocortin receptor 5 [9].

On to `N=C(N)NCCC[C@@H]1NC(=O)[C@@H](Cc2ccc3ccccc3c2)NC(=O)[C@H](Cc2c[nH]cn2)NC(=O)CCC(=O)NCCCC[C@@H](C(N)=O)NC(=O)[C@H](Cc2c[nH]c3ccccc23)NC1=O`, for which the inhibition constant Ki on Melanocortin receptor 4 [1] was found to be 0.087 µM; on Melanocortin receptor 3 [3], 0.0121 µM; at Melanocortin receptor 5 [4], 0.14 µM. Also, the EC50 on Melanocortin receptor 5 [2] amounted to 0.15 µM; at Melanocortin receptor 4 [5], 0.26 µM; at Melanocortin receptor 3 [6], 0.07 µM.
